Data set [1] has as its system P. falciparum Dd2 (chloroquine-resistant). As to the kind of experiment: P. falciparum Dd2 antiplasmodial activity. It counts as cell-based, Plasmodium falciparum. The conditions noted are these: read-out: Antiplasmodial activity IC50 Dd2.
In data set [2] the test system is J774. As to the kind of experiment: Cytotoxicity against uninfected J774 cells. It counts as cell-based. The conditions noted are these: read-out: Cytotoxicity IC50 J774.
For data set [3], the system named is P. falciparum HB3 (chloroquine-sensitive). Nature of the data set: P. falciparum HB3 antiplasmodial activity. Format: cell-based, Plasmodium falciparum. The settings on record: read-out: Antiplasmodial activity IC50 HB3.
The nature of data set [4]: Spectrophotometric titration of Fe. Format: binding. Put shortly: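 Heme (Fe(III)PPIX) titrated with test compound from 1:1 to 16:1 mol equiv compound:heme at 23 °C in 40 % DMSO, 20 mM HEPES, pH 7.4. Soret-band and Q-band absorbance recorded after each addition. Spectra corrected for dilution by subtracting a reference cell.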
Data set [5] deals with heme crystallization. As to the kind of experiment: Parasite-free colorimetric heme crystallization inhibition. Format: biochemical. The settings on record: molar equivalents of compound to heme.
Data set [6] has as its system P. falciparum (3D7). As to the kind of experiment: P. falciparum 3D7 proliferation. It counts as cell-based, Plasmodium falciparum.
For data set [7], the system named is Vero. Nature of the data set: Cytotoxicity against uninfected Vero cells. Format: cell-based. The settings on record: for IC50: read-out: Cytotoxicity IC50 Vero, uninfected Vero cells.
Data set [8] deals with HepG2. Nature of the data set: Cytotoxicity against uninfected HepG2 cells. It counts as cell-based. The settings on record: read-out: Cytotoxicity IC50 HepG2.
Data set [9] has as its system P. falciparum (3D7). The conditions noted are these: read-out: Antiplasmodial activity IC50 3D7, ref Hawley et al. [30]; cited from earlier work.
Data set [10] concerns P. falciparum HB3 (chloroquine-sensitive). The settings on record: read-out: Antiplasmodial activity IC50 HB3, ref Hawley et al. [30]; cited from earlier work.
Where [11] appears, read: read-out: Antiplasmodial activity IC50 3D7, 3D7, chloroquine-sensitive.
Setting [12] is: read-out: P. falciparum (3D7) IC50, 3D7 strain.

These results are taken from PMC3381860 (Chemmedchem, 2011).

Values joined by “and” are separate entries in the source; they are usually repeats but may differ in a detail not shown here. Equal entries are not always repeated. Where two headings read alike, the source gives them in different places.

Regarding 18-acetylbromophycolide A [Compound 7], the IC50 (in general, the point on the concentration scale where inhibition reaches its midpoint) worked out at 304 ± 8.4 nM in data set [1]; 24700 nM in data set [2]; 431 ± 25 nM in data set [3]; 241 ± 52 nM in [6] (setting [11]); 240 nM in data set [6] (setting [12]); 74000 nM in [7]. Besides, in data set [8], the IC50 was 38500 nM. For the same molecule, the “decrease in Soret band (λ 402 nm) absorbance of Fe^IIIPPIX upon titration” value in data set [4] (40 % DMSO, 20 mM HEPES, pH 7.4) was found to be 25%. For the same molecule, the “Heme crystallization IC50” value in data set [5] was 2.0 mol equiv and 2.0 ± 0.15 mol equiv. In addition, the “fold increase in activity for P. falciparum parasites over mammalian (Vero) cells” value in [7] (selectivity P. falciparum vs Vero) stood at 300 fold.

Take `CC1=C2Cc3cc(ccc3O)C(=O)O[C@H](C(C)(C)Br)CC[C@](C)(O)[C@H](Br)CC[C@]2(C)[C@@H](Br)CC1` [Compound 1, bromophycolide A]: the IC50 came out at 377 ± 92 nM in data set [1]; 19000 nM in data set [2]; 493 ± 44 nM in data set [3]; 499 ± 51 nM in data set [6] (setting [11]); 500 nM in data set [6] (setting [12]); 34600 nM in [7]. Further, the IC50 in [8] is 21300 nM. Further, the “association constant log K of Fe^IIIPPIX–compound complex” value in data set [4] (1:1 complexation model, 40 % DMSO, 20 mM HEPES, pH 7.4) worked out at 4.52 ± 0.18. Besides, the “decrease in Soret band (λ 402 nm) absorbance of Fe^IIIPPIX upon titration” value in data set [4] (40 % DMSO, 20 mM HEPES, pH 7.4) came to 45%. For the same molecule, in [4] (spectrophotometric titration experiment), the “binding concentration at half-maximum” value was 25 µM. In addition, the “Heme crystallization IC50” value in [5] is 2.5 mol equiv and 2.5 ± 0.13 mol equiv.

On to debromophycolide A [Compound 6], for which the “P. falciparum (3D7) IC50” value in data set [6] (3D7 strain) is “completely inactive”. The IC50 in data set [6] (setting [12]) was above 100000 nM.

As for `C=C(C)[C@@H]1CCC(C)(O)[C@H](Br)CC[C@@]2(C)C(=C(C)CC[C@@H]2Br)Cc2cc(ccc2O)C(=O)O1` (stereo partly shown) [Compound 5, bromophycolide M], the IC50 in data set [6] (setting [12]) is 550 nM.

Turning to bromophycolide D [Compound 3], the IC50 in data set [6] (setting [12]) came to 350 nM.

Turning to `C=C(C)[C@@H]1CC[C@](C)(O)[C@H](Br)CC[C@@]2(C)[C@H](Cc3cc(ccc3O)C(=O)O1)C(=C)CC[C@@H]2Br` [Compound 4, bromophycolide E], the IC50 in data set [6] (setting [12]) is 820 nM.

As to `CC1=C2Cc3cc(ccc3O)C(=O)O[C@H](C(C)(C)O)CC[C@](C)(O)[C@H](Br)CC[C@]2(C)[C@@H](Br)CC1` [Compound 2, bromophycolide C], the IC50 in [6] (setting [12]) was determined as 56000 nM.

As to `CCN(CC)Cc1cc(Nc2ccnc3cc(Cl)ccc23)ccc1O` [AMQ, amodiaquine, reference compound], the “Heme crystallization IC50” value is reported as 1.2 ± 0.19 mol equiv in data set [5] and 1.2 mol equiv in [5] (listed as amodiaquine). In addition, the values for the IC50 in data set [9] and in data set [10] were 7.8 nM and 8.5 nM, respectively.
